According to ChEMBL document CHEMBL1133118 (J Med Chem, 2000):

Assays:
[1] = target: Adenosine receptors; A1 & A3 (Homo sapiens) (UniProt P30542+P0DMS8); experiment: Ratio of binding affinity of human A1 receptor to that of human A3 receptor; assay type: protein assay
Outline: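 Ki ratio from displacement in CHO membranes, 6–8 concentrations, n=3-6, filtration counting. A1: 1 nM [3H]DPCPX, 50 μg protein, 120 min at 25 °C, nonspecific with 10 μM CHA. A3: 1 nM [3H]MRE3008-F20, 50 μg protein, Tris/10 mM MgCl2 pH 7.4, 120 min at 4 °C, nonspecific with 1 μM MRE3008-F20.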

[2] = target: T1, Adenosine receptor A1 (Homo sapiens, UniProt P30542); experiment: Tested for inhibitory activity against human adenosine A1 receptor by displacement of [3H]DPCPX expressed in CHO cells; value ranges from 2362-2575; assay type: cell-based
T1 sequence (P30542 whole entry): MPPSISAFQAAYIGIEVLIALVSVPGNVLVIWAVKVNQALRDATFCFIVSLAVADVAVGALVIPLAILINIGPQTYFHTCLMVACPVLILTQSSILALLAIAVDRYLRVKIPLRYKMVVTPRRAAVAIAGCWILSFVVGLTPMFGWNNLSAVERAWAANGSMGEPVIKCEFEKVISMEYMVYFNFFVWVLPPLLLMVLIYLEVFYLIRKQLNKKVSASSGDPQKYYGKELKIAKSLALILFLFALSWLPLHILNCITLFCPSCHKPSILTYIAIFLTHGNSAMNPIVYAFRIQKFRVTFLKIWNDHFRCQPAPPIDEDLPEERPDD

[3] = target: Adenosine receptors; A2b & A3 (Homo sapiens) (UniProt P29275+P0DMS8); experiment: Ratio of binding affinity of human A2B receptor to that of human A3 receptor; assay type: protein assay
Outline: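 Ki ratio, n=3-6, 6–8 concentrations. A2B in HEK-293 membranes (20 μg): 40 nM [3H]DPCPX, 50 mM Tris HCl, 10 mM MgCl2, 1 mM EDTA, 0.1 mM benzamidine pH 7.4, 2 IU/mL adenosine deaminase, 60 min at 25 °C, nonspecific with 100 μM NECA. A3 in CHO membranes (50 μg): 1 nM [3H]MRE3008-F20, 120 min at 4 °C.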

[4] = target: T2, Adenosine receptor A3 (Homo sapiens) (UniProt P0DMS8); experiment: Percentage of blockade by 1 uM of the inhibition by 100 nM IB-MECA-inhibited cAMP accumulation in CHO cells expressing human adenosine A3 receptor.; assay type: functional, cell-based
T2 sequence (whole entry): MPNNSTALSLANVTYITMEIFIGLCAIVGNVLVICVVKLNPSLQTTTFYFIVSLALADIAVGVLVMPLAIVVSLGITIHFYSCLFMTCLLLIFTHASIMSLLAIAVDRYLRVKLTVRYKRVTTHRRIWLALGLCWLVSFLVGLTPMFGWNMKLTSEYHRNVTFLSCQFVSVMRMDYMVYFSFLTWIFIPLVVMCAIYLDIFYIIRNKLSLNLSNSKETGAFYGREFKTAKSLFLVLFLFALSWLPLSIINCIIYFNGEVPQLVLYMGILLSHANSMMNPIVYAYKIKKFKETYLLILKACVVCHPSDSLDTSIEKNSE
Outline: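 CHO cells stably expressing human A3 receptor; membranes in 50 mM Tris HCl, 10 mM MgCl2, 1 mM EDTA pH 7.4 with 5 μM GTP, 0.5 mM […] and 2.0 IU/mL adenosine deaminase. Preincubated 10 min at 37 °C, then IB-MECA (100 nM) and/or antagonist with 1 mM ATP and 10 μM forskolin for 10 min. Boiled 2 min. cAMP read by [3H]cAMP competition with adrenal binding protein.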

[5] = target: T3, Adenosine receptor A3 (Homo sapiens, UniProt P0DMS8); experiment: biochemical
T3 sequence (P0DMS8 whole entry): T2 sequence (whole entry)

[6] = target: T4, Adenosine receptor A2a (Homo sapiens, UniProt P29274); experiment: Displacement of [3H]-SCH- 58261 from human adenosine A2A receptor expressed in CHO cells; range 2826-3761; assay type: cell-based
T4 sequence (P29274 whole entry): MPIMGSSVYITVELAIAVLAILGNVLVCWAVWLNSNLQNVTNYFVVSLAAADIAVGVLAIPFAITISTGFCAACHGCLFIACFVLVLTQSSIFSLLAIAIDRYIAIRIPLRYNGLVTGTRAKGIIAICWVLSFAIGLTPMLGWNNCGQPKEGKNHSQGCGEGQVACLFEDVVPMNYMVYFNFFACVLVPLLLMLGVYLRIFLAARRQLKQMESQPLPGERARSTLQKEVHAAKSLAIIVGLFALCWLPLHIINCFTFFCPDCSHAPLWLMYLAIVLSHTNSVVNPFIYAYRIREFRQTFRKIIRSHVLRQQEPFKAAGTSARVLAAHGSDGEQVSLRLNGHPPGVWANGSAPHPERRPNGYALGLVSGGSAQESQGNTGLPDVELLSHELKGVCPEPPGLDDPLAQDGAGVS

[7] = target: T5, Adenosine receptor A2b (Homo sapiens, UniProt P29275); experiment: Displacement of [3H]DPCPX from Adenosine A2b receptor expressed in CHO cells; assay type: cell-based
T5 sequence (P29275 whole entry): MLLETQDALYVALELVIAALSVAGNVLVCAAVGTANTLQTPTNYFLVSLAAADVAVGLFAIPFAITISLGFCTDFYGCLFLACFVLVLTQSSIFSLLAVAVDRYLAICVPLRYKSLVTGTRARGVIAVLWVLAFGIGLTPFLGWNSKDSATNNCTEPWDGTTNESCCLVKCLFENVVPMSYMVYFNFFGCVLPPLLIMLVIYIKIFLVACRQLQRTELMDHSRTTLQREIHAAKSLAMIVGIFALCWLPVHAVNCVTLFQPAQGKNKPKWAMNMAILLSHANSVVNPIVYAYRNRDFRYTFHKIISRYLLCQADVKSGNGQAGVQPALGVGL

[8] = target: T3, Adenosine receptor A3; experiment: Displacement of [3H]MRE3008-F20 from human adenosine A3 receptor expressed in CHO cells; range 285-385; assay type: cell-based
[9] = target: T4, Adenosine receptor A2a; experiment: Displacement of [3H]-SCH- 58261 from human adenosine A2A receptor expressed in CHO cells; range 1.70-2.10; assay type: cell-based
Outline: (§1)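 Membranes from CHO cells stably expressing human A2A receptor, grown in DMEM/F12 without nucleosides, resuspended in 50 mM Tris HCl, 10 mM MgCl2, pH 7.4; 50 μg protein/assay. Competition with [3H]SCH 58261 at 6–8 or more compound concentrations, 60 min at 25 °C; nonspecific binding with 50 μM NECA. Filtration on GF/B filters, scintillation counting; n=3-6.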

[10] = target: T5, Adenosine receptor A2b; experiment: Displacement of [3H]DPCPX from Adenosine A2b receptor expressed in […]; range 56-75; assay type: cell-based
[11] = target: T5, Adenosine receptor A2b; experiment: Displacement of [3H]DPCPX from Adenosine A2b receptor expressed in CHO cells; range 45-64; assay type: cell-based; conditions: in the assay text read “HEK-293 cells” for “CHO cells”
Outline: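 Human recombinant A2B receptor was expressed in HEK-293 cell membranes (20 μg protein). Incubated with 40 nM [3H]DPCPX in 50 mM Tris HCl, 10 mM MgCl2, 1 mM EDTA, 0.1 mM benzamidine, pH 7.4, with 2 IU/mL adenosine deaminase, at least 6–8 test concentrations, 60 min, 25 °C. Nonspecific binding was taken with 100 μM NECA; n=3-6.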

[12] = target: T2, Adenosine receptor A3 (Homo sapiens); conditions: CHO, 1 uM
[13] = target: T1, Adenosine receptor A1; experiment: Displacement of [3H]DPCPX from human adenosine A1 receptor expressed in CHO cells; range 149-204; assay type: cell-based
[14] = target: T4, Adenosine receptor A2a; experiment: Displacement of [3H]-SCH- 58261 from human adenosine A2A receptor expressed in CHO cells; range 47-78; assay type: cell-based; outline: as §1
[15] = target: T3, Adenosine receptor A3; experiment: Displacement of [3H]MRE3008-F20 from human adenosine A3 receptor expressed in CHO cells; range 23-40; assay type: cell-based
[16] = target: T3, Adenosine receptor A3; experiment: Displacement of [3H]MRE3008-F20 from human adenosine A3 receptor expressed in CHO cells; range 378-488; assay type: cell-based
[17] = target: T4, Adenosine receptor A2a; experiment: biochemical
[18] = target: T5, Adenosine receptor A2b; experiment: Displacement of [3H]DPCPX from Adenosine A2b receptor expressed in HEK-293 cells; range 38-63
[19] = target: T3, Adenosine receptor A3; experiment: biochemical; remark: listed apart in the source
[20] = target: T3, Adenosine receptor A3; experiment: Inhibition of cAMP accumulation in CHO cells expressing human adenosine A3 receptor; assay type: functional, cell-based
[21] = target: T5, Adenosine receptor A2b; experiment: Displacement of [3H]DPCPX from Adenosine A2b receptor expressed in HEK-293 cells; range 81-101
[22] = target: T1, Adenosine receptor A1; experiment: Displacement of [3H]DPCPX from human adenosine A1 receptor expressed in CHO cells; range 81-127; assay type: cell-based
[23] = target: T4, Adenosine receptor A2a; experiment: Displacement of [3H]-SCH- 58261 from human adenosine A2A receptor expressed in CHO cells; range 2.40-3.55; assay type: cell-based
[24] = target: T3, Adenosine receptor A3; experiment: biochemical; remark: listed apart in the source

COc1ccc(NC(=O)Nc2nc3nn(CCc4cccc5ccccc45)cc3c3nc(-c4ccco4)nn23)cc1
Ratio [1]: 154 | Ki [2]: 2470 nM | Ratio [3]: > 625 | inhibition [4]: 52% | Ki [5]: 16 nM | Ki [6]: 3260 nM | Ki [7]: > 10000 nM

CCn1cc2c(nc(N)n3nc(-c4ccco4)nc23)n1
Ratio [1]: 0.015 | Ratio [3]: 0.19 | inhibition [4]: 25% | Ki [8]: 331 nM | Ki [9]: 1.95 nM | Ki [10]: 65 nM

COc1ccc(NC(=O)Nc2nc3nn(CCC(C)C)cc3c3nc(-c4ccco4)nn23)cc1
Ki [11]: 54 nM | inhibition [12]: 48% | Ratio [1]: 5.8 | Ki [13]: 175 nM | Ki [14]: 65 nM | Ratio [3]: 1.8 | Ki [15]: 30 nM

Nc1nc2nn(CCCc3ccccc3)cc2c2nc(-c3ccco3)nn12
Ratio [1]: 0.007 | Ratio [3]: 0.011 | inhibition [4]: 18% | Ki [16]: 430 nM | Ki [17]: 0.16 nM | Ki [18]: 49 nM

Nc1nc2ccc(Cl)cc2c2nc(-c3ccco3)nn12 [CGS-15943]
Ki [19]: 85 nM | IC50 [20]: 406 nM | inhibition [4]: 30%

Cn1cc2c(nc(N)n3nc(-c4ccco4)nc23)n1
Ki [21]: 90 nM | Ki [22]: 101 nM | Ki [23]: 2.8 nM | Ratio [1]: 0.33 | Ki [24]: 300 nM | Ratio [3]: 0.3 | inhibition [4]: 26%
